A3G deaminase – APOBEC3G DNA deaminase inhibitors, primary screen, biochemical, fluorescence, single-stranded DNA substrate, uHTS; DNA dC->dU-editing enzyme APOBEC-3G (Homo sapiens), Q9HC16; recombinant A3G, ssDNA deamination FAM/TAMRA fluorescence; inhibition, % at 20 µM; 330,000 tested, 0.28% active;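 active = inhibition of at least 40% at 20 µM, with no more than 30% in the related APOBEC3A deaminase screen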
PRMT1 inh – PRMT1 methyltransferase inhibitors, primary screen, biochemical, fluorescence polarization; Protein arginine N-methyltransferase 1 (Homo sapiens), Q99873; recombinant PRMT1, activity-based probe fluorescence polarization; inhibition, % at 2.79 µM; 370,000 tested, 1.3% active; AID 652257, 2013;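 active = inhibition above about 21% made by adding two undisclosed values, limit read from the data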
Target sequence (Q99873 whole entry, looked up): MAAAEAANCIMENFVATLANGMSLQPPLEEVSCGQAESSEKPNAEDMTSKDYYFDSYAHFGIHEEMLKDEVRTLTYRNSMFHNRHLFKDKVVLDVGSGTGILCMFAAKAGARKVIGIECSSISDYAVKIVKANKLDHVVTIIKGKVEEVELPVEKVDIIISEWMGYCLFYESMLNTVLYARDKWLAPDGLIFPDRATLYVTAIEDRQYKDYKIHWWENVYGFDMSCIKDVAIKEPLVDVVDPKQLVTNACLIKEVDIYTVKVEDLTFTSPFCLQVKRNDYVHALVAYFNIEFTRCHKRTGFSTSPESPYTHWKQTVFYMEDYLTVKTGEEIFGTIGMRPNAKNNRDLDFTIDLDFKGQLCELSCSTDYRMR
NS3 helicase inh – inhibitors of HCV NS3 helicase, primary screen, biochemical, Cy5 molecular beacon fluorescence; Hepatitis C virus NS3 helicase; NS3 helicase DNA unwinding; inhibition, % at 10.9 µM; 290,000 tested, 0.56% active; AID 1800, 2009;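 active = inhibition above the mean of all tested compounds plus 3 SD, set per campaign, cut at about 35% in these data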
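test system = hepatitis C virus NS3 helicase domain fragment enzyme | reagent = annealed dual-labelled DNA beacon duplex, ATP-started | times = 1 h at 25 °C | detection = Cy5 fluorescence, 0 and 60 min reads | read-out basis = percent inhibition from t60/t0 fluorescence ratio | control set = DMSO and thioflavine S | replication = one well per compound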
APOBEC3A inh – APOBEC3A ssDNA deaminase inhibitors, primary screen, selectivity assay for APOBEC3G inhibitor project, biochemical, FAM/TAMRA oligo cleavage fluorescence; DNA dC->dU-editing enzyme APOBEC-3A (Homo sapiens), P31941; recombinant A3A, FAM/TAMRA ssDNA deamination fluorescence; inhibition, % at 20 µM; 330,000 tested, 0.41% active; AID 493011, 2011;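 active = at least 40% inhibition at 20 µM here, with at most 30% in a related deaminase screen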
core dimer inh – inhibitors of HCV core protein dimerization, primary screen, biochemical, TR-FRET, high-throughput; TR-FRET GST/Flag-core106 dimerization, 1536-well; inhibition, % at 5 µM; 300,000 tested, 0.33% active; AID 1899, 2009;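 active = inhibition above the mean of all tested compounds plus 3 SD, set per screening campaign, cut at about 45% in these data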
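test system = GST/Flag-tagged HCV core106 proteins | probe or stimulus = Eu donor and XL665 acceptor anti-tag antibodies | times = compound-protein-antibody incubation 4 h at 22.5 °C | signal = TR-FRET, excitation 340 nm, emission 617 and 671 nm | measure = percent inhibition of core106 dimerization signal | controls = wells lacking GST-core106 and wells with excess unlabelled core106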
ABHD5 PLIN5 PPI – ABHD5-PLIN5 interaction inhibitors, primary screen, cell lysate, split luciferase complementation, luminescence; Perilipin-5 (Homo sapiens) + 1-acylglycerol-3-phosphate O-acyltransferase ABHD5 (Homo …; Split G. princeps luciferase complementation, 4 h; inhibition, % at 4 µM; 360,000 tested, 0.78% active; AID 602281, 2012;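 active = inhibition above the mean inhibition across every tested compound plus 3 SD, cut at about 22% in these data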
Numbers stand for hits. The list is not random: actives were taken first. Their share in the collection is about 2.9%.

`CC(=O)Nc1ccc(Nc2nnc(-c3ccc(C)c(S(=O)(=O)NCCO)c3)c3ccccc23)cc1` gave A3G deaminase inactive, PRMT1 inh inactive, NS3 helicase inh inactive, APOBEC3A inh inactive and ABHD5 PLIN5 PPI inactive.
CCc1nc2c(OCc3ccc(C(F)(F)F)cc3)cccn2c1N(C=O)Cc1ccc(OC)cc1 was read as PRMT1 inh inactive and ABHD5 PLIN5 PPI inactive.
Screening COC(=O)CCCn1cc(CN2CC(N3CCCC3)CS2(=O)=O)nn1 (stereo not drawn) returned PRMT1 inh inactive and ABHD5 PLIN5 PPI inactive.
For COc1ccccc1NC(=O)Nc1ccnn1C1CCN(C(=O)C2CCOC2)CC1 (stereo not drawn) the results were PRMT1 inh inactive and ABHD5 PLIN5 PPI inactive.
Screening COc1ccc(N(C(C)=O)S(=O)(=O)c2cc(OC)ccc2OC)cc1 returned A3G deaminase inactive, PRMT1 inh inactive, NS3 helicase inh inactive, APOBEC3A inh inactive, core dimer inh inactive and ABHD5 PLIN5 PPI inactive.
`O=C1CSC(=S)N1Nc1ccccc1` gave PRMT1 inh 24 and ABHD5 PLIN5 PPI inactive.
`O=C(N/N=C\c1cn(-c2ccccc2)nc1-c1ccccc1)c1ccc(Br)o1` gave A3G deaminase inactive, PRMT1 inh inactive, NS3 helicase inh inactive, APOBEC3A inh inactive, core dimer inh inactive and ABHD5 PLIN5 PPI inactive.
COc1ccc(OC)c(S(=O)(=O)N(C(C)=O)c2ccc3oc(=O)sc3c2)c1 was read as A3G deaminase inactive, PRMT1 inh 53, NS3 helicase inh inactive, APOBEC3A inh inactive, core dimer inh inactive and ABHD5 PLIN5 PPI inactive.
CCOC(=O)c1c(SC)n(-c2ccccc2)c(=S)n(-c2ccccc2)c1=O was read as PRMT1 inh inactive, NS3 helicase inh inactive and ABHD5 PLIN5 PPI inactive.
Clc1ccccc1N=Nc1ccccn1 was read as PRMT1 inh 62.7 and ABHD5 PLIN5 PPI inactive.
Screening C#CCOCCOCCOCCNc1nc(N2CCN(C(=O)CCCCCCCCCCNC(=O)Cn3cc(C[C@@H](C)O)nn3)CC2)nc(N2CCN(C(=O)CCCCCCCCCCNC(=O)[C@H](CCCCN)n3cc(C[C@@H](C)CC)nn3)CC2)n1 returned A3G deaminase inactive, APOBEC3A inh inactive, core dimer inh inactive and ABHD5 PLIN5 PPI 42.8.
Screening Cc1ccc(Cl)cc1N1CCN(C(=O)CSc2ccsc2[N+](=O)[O-])CC1 returned A3G deaminase inactive, PRMT1 inh inactive, NS3 helicase inh inactive, APOBEC3A inh inactive, core dimer inh 57 and ABHD5 PLIN5 PPI inactive.
Cc1c(C(=O)OCC2CCCO2)[nH]c2c1C(=O)CC(c1ccco1)C2 (stereo not drawn) was read as A3G deaminase inactive, NS3 helicase inh inactive, APOBEC3A inh inactive, core dimer inh 86 and ABHD5 PLIN5 PPI inactive.
`O=C(COC(=O)c1cc([N+](=O)[O-])ccc1NCc1ccccc1)NC1CCCc2ccccc21` (stereo not drawn) gave A3G deaminase inactive, PRMT1 inh inactive, NS3 helicase inh inactive, APOBEC3A inh inactive, core dimer inh 59 and ABHD5 PLIN5 PPI inactive.
CCOC(=O)NC1(Nc2ccc(C)cc2)Oc2ccccc2O1 was read as A3G deaminase inactive, PRMT1 inh 36.6, NS3 helicase inh inactive, APOBEC3A inh inactive, core dimer inh inactive and ABHD5 PLIN5 PPI inactive.
Cc1nc2ccc(C(=O)NCCc3c[nH]c4ccccc34)cn2c1N(C)C(=O)CCc1ccccc1 was read as PRMT1 inh inactive and ABHD5 PLIN5 PPI inactive.
Screening CC(C)(C)C(=O)Nc1ccc(C(=O)COC(=O)c2ccccn2)cc1 returned A3G deaminase inactive, PRMT1 inh inactive, APOBEC3A inh inactive and ABHD5 PLIN5 PPI inactive.

Screening data as filed in PubChem.
